This is an account of results in ChEMBL document CHEMBL4513216, “Probing the Open Global Health Chemical Diversity Library for Multistage-Active Starting Points for Next-Generation Antimalarials” (ACS Infect Dis, 2020).

The nature of this data set: Toxicity liver stage against HepG2, at 10uM. Type of data set: cell-based. Also on record: test concentration 10 uM, cell line HepG2-A16-CD81EGFP. The conditions noted are these: human, HepG2-A16-CD81EGFP cells; read-out: INHIBITION
An outline of the steps: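 Uninfected HepG2-A16-CD81EGFP cells, 3 × 10^3 per well, 1536-well, plated on prespotted compound at 10 μM final, parasite-free screening media added to match infected plates; puromycin 10 μM positive, DMSO 0.5% negative; run in parallel with 48 h PbLuc assay at 37 °C, 5% CO2; viability by CellTiter-Glo luminescence, normalized to controls.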
As to `COc1ccc(-c2csc(N)c2C#N)cc1OC`, the cytotoxicity at 10 µM was -2.46%.

Take `COc1c(Br)cc(Cl)cc1NCc1c(C)noc1C`: the cytotoxicity at 10 µM amounted to 12.8%.

`CCOC(=O)CCCNC(=O)CN1CCN(c2ncccn2)CC1`: the cytotoxicity at 10 µM was -13.3%.

Take `CN1C[C@@H](O)[C@]2(CCN(C(=O)OCc3ccccc3)C2)S1(=O)=O`: the cytotoxicity at 10 µM is -0.53%.

Consider `O=C1CCNc2ccc(F)cc2CN1Cc1ccco1`, for which the cytotoxicity at 10 µM was -1.36%.

Regarding `COC1CN(C(=O)CC(C)C)CCC(=O)N(C)c2ccccc21` (stereo unspecified), the cytotoxicity at 10 µM is -2.72%.

Turning to `Cn1cccc1C(CNC(=O)COc1ccc(Cl)cc1Cl)N1CCCC1` (stereo unspecified), the cytotoxicity at 10 µM was -8.64%.

Turning to `CC(=O)NCc1cc(-c2cccs2)n(C2CCCC2)n1`, the cytotoxicity at 10 µM was 3.29%.

Turning to `O=C(COc1coc(CN2CCCCCC2)cc1=O)c1ccccc1`, the cytotoxicity at 10 µM came out at 4.21%.

For the compound `Cc1cc(C(=O)N2C[C@@H]3[C@@H](C2)OCC(=O)N3CC2CC2)no1`, the cytotoxicity at 10 µM was -10.4%.

For `CSc1cccc(NC(=O)Nc2c(O)oc3ccccc3c2=O)c1`, the cytotoxicity at 10 µM was 4.45%.

As for `CCCC1c2cccn2CCN1S(=O)(=O)N1CCOCC1` (stereo unspecified), the cytotoxicity at 10 µM was found to be 1.26%.

Consider `O=C(c1ccc2[nH]nnc2c1)N1CC[C@H](O)[C@]2(CCCO2)C1`, for which the cytotoxicity at 10 µM was -2.98%.

For the compound `O=C(O)COc1ccc(CN2CCCC(Cc3cccnc3)C2)cc1` (stereo unspecified), the cytotoxicity at 10 µM is -4.98%.

For the compound `CC(=O)N1CCC(c2cncc(Cl)n2)CC1`, the cytotoxicity at 10 µM came to 3.8%.

`CN(C)c1nc(O)cc(C2CCN(C(=O)Cc3ccccn3)C2)n1` (stereo unspecified): the cytotoxicity at 10 µM is -0.399%.

`Cc1cc(Nc2cnccn2)nc(C2CCCN(CCO)C2)n1` (stereo unspecified): the cytotoxicity at 10 µM was -5.87%.

As to `CC(=O)N1CCC(c2ncc3c(n2)CCN(C(=O)c2ccccc2)C3)C1` (stereo unspecified), the cytotoxicity at 10 µM is -8.69%.

For `NC(=O)C1(CCCc2ccncc2)CCCN1` (stereo unspecified), the cytotoxicity at 10 µM is -21.5%.

Take `C=Cn1cc(CN2CCc3nc(-c4cccnc4)nc(O)c3C2)c(C)n1`: the cytotoxicity at 10 µM was -6.94%.

As to `O=C(C[S+]([O-])c1ccc(F)c(F)c1)NCc1cc(F)cc(F)c1` (stereo unspecified), the cytotoxicity at 10 µM is 5.58%.

Take `O=C(Cc1cccc(F)c1F)N1CCOC(c2cccc(O)c2)C1` (stereo unspecified): the cytotoxicity at 10 µM came to 0.0788%.

`Cc1ccc(F)cc1S(=O)(=O)NCc1[nH]ncc1Br`: the cytotoxicity at 10 µM worked out at 10.3%.

`COc1cc(NC(=O)N(C)CC2CC2)ncn1`: the cytotoxicity at 10 µM is 7.09%.

Regarding `CCOc1ncccc1CNS(=O)(=O)c1ccc2c(c1)CCCC(=O)N2`, the cytotoxicity at 10 µM worked out at 12.1%.

Regarding `Cc1cccc(C(=O)N2CCSCC2)c1NC(=O)c1ccsc1`, the cytotoxicity at 10 µM was determined as 3.85%.

As for `NC(=O)Cn1c(SCc2noc(-c3ccsc3)n2)nnc1C1CC1`, the cytotoxicity at 10 µM turned out to be 15.4%.

For the compound `CSCCC(NC(N)=O)C(=O)Nc1ccc(-n2cccn2)nc1` (stereo unspecified), the cytotoxicity at 10 µM was found to be 4.78%.

For the compound `CCS(=O)(=O)c1ccc(N2CCC(NC(=O)C(C)SC)CC2)cc1` (stereo unspecified), the cytotoxicity at 10 µM was found to be 7.99%.

Turning to `CC(C)COCC(C)NC(=O)NCc1cccc(-n2cncn2)c1` (stereo unspecified), the cytotoxicity at 10 µM is -0.662%.

Turning to `Cc1ccc(-c2nc(CN3CC(n4nc(C)cc4C)C3)no2)cc1`, the cytotoxicity at 10 µM is -1.64%.

In the case of `Cc1nsc(NCCNS(=O)(=O)c2cccc(Cl)c2)n1`, the cytotoxicity at 10 µM came to 5.62%.

As for `CC(=O)NCCNC(=O)CN1CCCC1Cn1nc(C)nc1C` (stereo unspecified), the cytotoxicity at 10 µM is -1.26%.

Regarding `CN(CCc1ccncc1)C(=O)C1CSCN1C(=O)C1CCCC1` (stereo unspecified), the cytotoxicity at 10 µM is -7.39%.

On to `O=C(Nc1ccc(CCN2CCSCC2)cc1)NC1CC1`, for which the cytotoxicity at 10 µM is -12.1%.

As to `CS(=O)(=O)CCNCc1ccc(OCc2ccncc2)cc1`, the cytotoxicity at 10 µM was -134%.

Turning to `CN(C(=O)C1CCC1)C1CCN(c2ccccc2Cl)C1=O` (stereo unspecified), the cytotoxicity at 10 µM was -0.949%.

Turning to `CC(C)c1noc(CNc2ccc(OC(F)F)cc2OC(F)F)n1`, the cytotoxicity at 10 µM was determined as 23.6%.

In the case of `O=C(NCc1nncn1C1CC1)c1ccc(F)c(COCC2CC2)c1`, the cytotoxicity at 10 µM was 10.2%.

In the case of `Cc1ccc(C(=O)NS(C)(=O)=O)cc1S(C)(=O)=O`, the cytotoxicity at 10 µM turned out to be 4%.

For the compound `CCc1nnsc1C(=O)N(C)Cc1ccco1`, the cytotoxicity at 10 µM was -45%.

With `CCCOCC(=O)NC1CCc2nc(C)cn2C1` (stereo unspecified), the cytotoxicity at 10 µM was -2.88%.

With `CC(=O)N1CCC(c2nc3ccc(C)cn3n2)CC1`, the cytotoxicity at 10 µM is 0.819%.

For `Cc1nocc1C(=O)N1CCOC2(COCCN(CC3CC3)C2)C1` (stereo unspecified), the cytotoxicity at 10 µM came to 3.42%.

On to `CCN(CCOC)C(=O)c1ccc2c(c1)nc(N1CC[C@H](O)C1)n2C`, for which the cytotoxicity at 10 µM is -2.96%.

`CCC(O)CNc1ccc(-c2nc(CC(C)C)no2)cn1` (stereo unspecified): the cytotoxicity at 10 µM is -6.19%.

`Cc1nc(C(C)C)sc1C(=O)N1CCC(N2CCSCC2)CC1`: the cytotoxicity at 10 µM is -3.54%.

For `CNc1ncc(C(=O)N[C@H]2CN(CCCSC)C[C@@H]2C2CC2)cn1`, the cytotoxicity at 10 µM came to 1.33%.

In the case of `CCN(CC)c1ncccc1CNC(=O)c1cc2nc(C)cc(C)n2n1`, the cytotoxicity at 10 µM is 6.43%.

As for `COc1cc(CN2CC[C@@H](N3CCCCCC3)[C@H](O)C2)cc(Cl)c1OC`, the cytotoxicity at 10 µM is -1.47%.

For the compound `O=C(O)C1(n2ccc(-c3ccco3)n2)CCN(Cc2cccnc2)CC1`, the cytotoxicity at 10 µM is -131%.

As to `Cc1cc(CN2CCC(C(=O)O)(n3ccc(-c4ccco4)n3)CC2)on1`, the cytotoxicity at 10 µM was -131%.

Regarding `CCCc1ccc(CN2CCC3(CCC(=O)N(C(C)C(=O)O)C3)CC2)o1` (stereo unspecified), the cytotoxicity at 10 µM is -2.69%.

Consider `CCN1CC(C(=O)NCCc2csc(-c3ccncc3)n2)CCC1=O` (stereo unspecified), for which the cytotoxicity at 10 µM is -11.3%.

Take `Cc1noc(C)c1CCNc1nccc(CCC(F)(F)F)n1`: the cytotoxicity at 10 µM was -158%.

`O=C(NCCC1CN(Cc2c[nH]cn2)CCO1)Nc1ccccc1` (stereo unspecified): the cytotoxicity at 10 µM is -1.92%.

For `CCC(=O)N1CCC2(CC1)c1nc[nH]c1CCN2S(C)(=O)=O`, the cytotoxicity at 10 µM was -11.4%.

With `COc1ccccc1C1CNC(=O)c2nc(-c3ncc[nH]3)[nH]c2C1` (stereo unspecified), the cytotoxicity at 10 µM was -8.6%.

For the compound `c1ccc(Cc2noc(CN3CCCCC3Cn3cccn3)n2)cc1` (stereo unspecified), the cytotoxicity at 10 µM was -0.945%.

For `Cc1csc(C2CCCCN2C(=O)c2c[nH]c(C)n2)n1` (stereo unspecified), the cytotoxicity at 10 µM is -33.7%.

Regarding `Cc1noc(Cl)c1CCC(=O)N1CCN(Cc2ccncc2)CC1`, the cytotoxicity at 10 µM is -14.2%.

Take `Cc1nc(C)n(CC2CN(Cc3ccc4c(c3)OCCO4)CCO2)n1` (stereo unspecified): the cytotoxicity at 10 µM was -3.63%.

Consider `O=C(CCc1ccccc1F)N1CCC(Nc2cccnn2)CC1`, for which the cytotoxicity at 10 µM is -3.78%.

On to `c1cnn(CC2CN(Cc3nnc(C4CC4)o3)CCO2)c1` (stereo unspecified), for which the cytotoxicity at 10 µM is -5.09%.

On to `Cc1noc(C)c1CCC(=O)N1CCCN(C)CC1`, for which the cytotoxicity at 10 µM was -14.1%.

For the compound `Cc1noc(C)c1CCC(=O)N1CCN(Cc2cscn2)CC1`, the cytotoxicity at 10 µM was -6.28%.

Regarding `Cc1ccc(CC(=O)N2CCC(Nc3ccc(C)nn3)CC2)cn1`, the cytotoxicity at 10 µM is -4.75%.

In the case of `CC(C)c1nccn1C1CCCN(C(=O)c2cn3cccnc3n2)C1` (stereo unspecified), the cytotoxicity at 10 µM was -3.63%.

As to `Cc1cccc(OCCCN2CCC(N(C)Cc3noc(C)n3)C2)c1` (stereo unspecified), the cytotoxicity at 10 µM was -2.61%.

For the compound `CCN1CCN(CCNC(=O)c2sc(C)nc2C)CC1`, the cytotoxicity at 10 µM came out at 0.927%.

In the case of `COCCc1noc(CN2CCCC2Cn2nc(C)cc2C)n1` (stereo unspecified), the cytotoxicity at 10 µM is -1.92%.

For the compound `CC(C)c1nc(C2CCCN(C(=O)c3ccc4c(c3)COC4)C2)no1` (stereo unspecified), the cytotoxicity at 10 µM was -7%.

In the case of `COc1ccc(CC(=O)N2CCCC2Cn2cc(C)cn2)cc1OC` (stereo unspecified), the cytotoxicity at 10 µM is -17.9%.

Turning to `CC(C)c1nccn1C1CCCN(C(=O)c2cccc3[nH]ncc23)C1` (stereo unspecified), the cytotoxicity at 10 µM was -0.35%.

For the compound `Cc1occc1CN(C)Cc1nc2c(cnn2C)c(=O)[nH]1`, the cytotoxicity at 10 µM was found to be 2.11%.

As for `CSCCC(=O)NS(=O)(=O)c1ccc2c(c1)OCCO2`, the cytotoxicity at 10 µM was -14.7%.

Take `O=C(O)C1CCCCN1C(=O)c1cccc(C(F)(F)F)c1` (stereo unspecified): the cytotoxicity at 10 µM was -5.95%.

Regarding `COc1ccccc1CC(=O)N1CCC(NCc2c[nH]nc2C)CC1`, the cytotoxicity at 10 µM was -13.5%.

As to `O=C(NCCNc1ncccn1)Nc1cc(C(F)(F)F)c[nH]c1=O`, the cytotoxicity at 10 µM is -4.69%.

In the case of `Cc1cnn(C2CCCN(C(=O)CCCNc3ncccn3)C2)c1` (stereo unspecified), the cytotoxicity at 10 µM is -3.27%.

Consider `O=C(Cc1ccccc1)N1CCN(Cc2noc(C3CC3)n2)CC1`, for which the cytotoxicity at 10 µM came to 1.15%.

Take `CCc1cccc(OCC(=O)N2CCCC(n3cncn3)C2)c1` (stereo unspecified): the cytotoxicity at 10 µM was -7.62%.

On to `Cc1cc(C)n(C2CCCN(C(=O)c3cnc4onc(C)c4c3)C2)n1` (stereo unspecified), for which the cytotoxicity at 10 µM stood at 5.17%.

Regarding `Cn1cc(CN(Cc2ccccc2)Cc2ccccn2)cn1`, the cytotoxicity at 10 µM was 19.1%.

`O=C(CN1CCC(c2cc(=O)n3c(n2)CCCCC3)C1)N1CCCCC1` (stereo unspecified): the cytotoxicity at 10 µM was -22.8%.

With `Fc1ccc(CN2CCC(F)(F)C3(CCN(c4cnccn4)C3)C2)cc1` (stereo unspecified), the cytotoxicity at 10 µM amounted to 8.62%.

Consider `CNC(=O)CNCc1c[nH]nc1-c1cc2ccccc2o1`, for which the cytotoxicity at 10 µM was 6.7%.

As for `CC(C)N1CCO[C@H]2CN(C(=O)c3ccncc3F)C[C@H]21`, the cytotoxicity at 10 µM is -146%.

On to `NC(=O)COc1ccc(CNCc2cc(F)ccc2F)cc1`, for which the cytotoxicity at 10 µM was 18.5%.

As for `c1ccc(OCC2C[C@@H]3[C@@H](C2)OCCN3CC2CCOCC2)nc1` (stereo partly specified), the cytotoxicity at 10 µM stood at 2.75%.

As to `CC(C)(C)n1cc(CNC2CCN(C(=O)c3ccoc3)CC2)cn1`, the cytotoxicity at 10 µM was found to be 6.35%.

Consider `CN(C)C(=O)[C@H]1C[C@H]2OCC[C@H]2N(CCOc2ccc(Cl)cc2)C1`, for which the cytotoxicity at 10 µM is -115%.

Regarding `O=S(=O)(N[C@@H]1CCO[C@]2(CCN(CC3CCOCC3)C2)C1)C1CC1`, the cytotoxicity at 10 µM is -142%.

For the compound `CN1CC(=O)N(c2cccc(F)c2)CC12CCN(Cc1cccnc1)C2` (stereo unspecified), the cytotoxicity at 10 µM was 9.69%.

In the case of `O=C(Nc1ccc(F)cc1)N1C[C@@H]2C[C@H](C(=O)N3CCOCC3)[C@H](C1)O2`, the cytotoxicity at 10 µM turned out to be 3.41%.

With `COCCN1C(=O)[C@@H]2CC[C@H]1CN(S(=O)(=O)c1ccc(OC)cc1)C2`, the cytotoxicity at 10 µM was determined as 6.35%.
